Here are results for 11 molecules from ChEMBL document CHEMBL1157843, “Synthesis and anticonvulsant activity of a new 6-alkoxy-[1,2,4]triazolo[4,3-b]pyridazine” (Eur J Med Chem, 2010).

Calls of active or inactive are those of the source. No cut-off for these calls is given here.

Series [1] relates to Mus musculus. The experiment in a line: Anticonvulsant in ip dosed mouse assessed as protection against maximum electric stimulus-induced seizures. The series is classed as functional. In short, it runs like this:
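Phase-II quantitation in KunMing mice (18–25 g), vehicle polyethylene glycol-400. Groups of 10 received a range of i.p. doses until at least three points fell within 10–90% MES protection or minimal rotarod neurotoxicity. ED50, TD50 and 95% confidence intervals computed from regression by an NINDS program. PI = TD50/ED50.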

Series [2] has as its system Mus musculus. The series is described as follows: Neurotoxicity against mouse at 100 mg/kg, ip after 4 hrs by rotarod ataxia test. To be noted: in vivo. More on the design: dose 100 mg/kg, route intraperitoneal. Type of series: toxicity, organism-based. In short, it runs like this:
(§1)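 Phase-I rotarod ataxia screen per NIH ADD protocol. KunMing mice (18–25 g), three per dose, test agent in polyethylene glycol-400 i.p. at 30, 100 or 300 mg/kg. Neurological deficit read 30 min and 4 h after dosing; scored as animals showing toxicity/animals tested.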

Series [3] has as its system Mus musculus. The series is described as follows: Anticonvulsant in mouse assessed as protection against maximum electric stimulus-induced seizures at 30 mg/kg, ip after 4 hrs. Type of series: functional, organism-based. More on the design: dose 30 mg/kg. In short, it runs like this: (§2)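 Phase-I qualitative MES screen following NIH ADD protocol. KunMing mice (18–25 g), three per dose, test agent in polyethylene glycol-400 i.p. at 30, 100 or 300 mg/kg. Protection assessed 0.5 h and 4 h after dosing; scored as animals protected/animals tested.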

The test system of series [4] is Mus musculus. The series is described as follows: Neurotoxicity against mouse at 100 mg/kg, ip after 0.5 hrs by rotarod ataxia test. Type of series: toxicity, organism-based. More on the design: dose 100 mg/kg, route intraperitoneal. The settings on record: in vivo. The essentials:
as §1

The subject of series [5] is Mus musculus. The series is described as follows: Anticonvulsant in mouse assessed as protection against maximum electric stimulus-induced seizures at 100 mg/kg, ip after 4 hrs. More on the design: dose 100 mg/kg. The series is classed as functional, organism-based. In short, it runs like this:
as §2

Series [6] has as its system Mus musculus. The experiment in a line: Neurotoxicity against mouse at 30 mg/kg, ip after 0.5 hrs by rotarod ataxia test. To be noted: in vivo. Type of series: toxicity, organism-based. More on the design: dose 30 mg/kg, route intraperitoneal. The essentials: as §1
The subject of series [7] is Mus musculus. The series is described as follows: Protective index, ratio of TD50 for ip dosed mouse to ED50 for maximum electric stimulus-induced seizure in ip dosed mouse. The series is classed as functional.
Series [8] relates to Mus musculus. The experiment in a line: Neurotoxicity against mouse at 30 mg/kg, ip after 4 hrs by rotarod ataxia test. The series is classed as toxicity, organism-based. More on the design: dose 30 mg/kg, route intraperitoneal. To be noted: in vivo. The essentials: as §1
The nature of series [9]: Neurotoxicity against ip dosed mouse by rotarod ataxia test. To be noted: in vivo. The series is classed as toxicity, organism-based.
In series [10] the test system is Mus musculus. The experiment in a line: Anticonvulsant in mouse assessed as protection against maximum electric stimulus-induced seizures at 100 mg/kg, ip after 0.5 hrs. Type of series: functional, organism-based. More on the design: dose 100 mg/kg. The essentials:
as §2

Take `CCCCCCCCOc1ccc2nncn2n1`: in the series with Mus musculus [1], the ED50 was above 100 mg/kg. In addition, the Activity entry in the series on Mus musculus [2] is “Non-toxic”; with Mus musculus [4], “Toxic”. Also, the result in the series with Mus musculus [3] was inactive.
Regarding `CCCCOc1ccc2nncn2n1`, in the series on Mus musculus [5], the outcome was inactive. In addition, in the series with Mus musculus [1], the ED50 was above 100 mg/kg. For the same molecule, the results for the Activity result in the series with Mus musculus [2] and with Mus musculus [4] were “Non-toxic” and “Toxic”, respectively.
In the case of `CCCCCCCOc1ccc2nncn2n1`, the results for the Activity result in the series on Mus musculus [6] and with Mus musculus [8] were “Toxic” and “Non-toxic”, respectively. For the same molecule, the PI with Mus musculus [7] amounted to 1.7. In the series on Mus musculus [1], the ED50 turned out to be 42.4 mg/kg. In [9], this molecule displayed a TD50 of 73 mg/kg. Further, the result in the series with Mus musculus [3] was inactive.
On to `CCC1(c2ccccc2)C(=O)NC(=O)NC1=O` [PHENOBARBITAL], for which, in the series with Mus musculus [1], the ED50 was determined as 21.8 mg/kg.
Take `CCCCCOc1ccc2nncn2n1`: the Activity entry in the series on Mus musculus [6] was “Toxic”; in the series on Mus musculus [8] it was “Non-toxic”. In the series on Mus musculus [7], the PI worked out at 1.79. Besides, the ED50 with Mus musculus [1] turned out to be 39.4 mg/kg. Moreover, the TD50 in series [9] stood at 70.4 mg/kg. In addition, the outcome with Mus musculus [3] was inactive.
For `COc1ccc(Oc2ccc3nncn3n2)cc1`, the outcome in the series with Mus musculus [5] was inactive. Besides, the ED50 in the series with Mus musculus [1] was above 100 mg/kg. Further, the Activity result with Mus musculus [2] and in the series with Mus musculus [4] was “Non-toxic” each time.
For the molecule `Brc1ccc(Oc2ccc3nncn3n2)cc1`, the PI in the series on Mus musculus [7] stood at 6.7. The result in the series on Mus musculus [5] was inactive. Also, in the series on Mus musculus [10], the result was Active. Further, the ED50 in the series with Mus musculus [1] was determined as 49.1 mg/kg. Moreover, the Activity result with Mus musculus [2] and in the series on Mus musculus [4] was “Non-toxic” in each case. The same molecule showed a TD50 in [9] of 329 mg/kg.
Regarding `Cc1ccc(Oc2ccc3nncn3n2)cc1`, the outcome in the series on Mus musculus [5] was inactive. Moreover, in the series with Mus musculus [1], the median effective dose (ED50) was above 100 mg/kg. Further, the Activity result with Mus musculus [2] and with Mus musculus [4] was “Non-toxic” throughout.
For `Cc1ccccc1Oc1ccc2nncn2n1`, in the series with Mus musculus [7], the PI was found to be 4.01. Further, in the series on Mus musculus [5], the outcome was inactive. Besides, the result in the series on Mus musculus [10] was Active. Moreover, the ED50 in the series on Mus musculus [1] was found to be 54.8 mg/kg. Moreover, the Activity entry in the series with Mus musculus [2] and with Mus musculus [4] was “Non-toxic” each time. Further, the TD50 in [9] came out at 220 mg/kg.
`Clc1ccccc1Oc1ccc2nncn2n1`: the PI in the series on Mus musculus [7] was 4. Further, the result in the series on Mus musculus [5] was inactive. Moreover, the result with Mus musculus [10] was Active. In addition, the ED50 in the series on Mus musculus [1] came out at 47.3 mg/kg. Besides, the Activity entry with Mus musculus [2] and in the series with Mus musculus [4] was “Non-toxic” each time. For the same molecule, the TD50 in [9] stood at 190 mg/kg.
`O=c1ccc(Oc2ccccc2)n[nH]1`: the PI in the series with Mus musculus [7] is reported as 2.5. For the same molecule, the outcome in the series on Mus musculus [5] was inactive. Moreover, in the series with Mus musculus [1], the ED50 is 110 mg/kg. In the series on Mus musculus [2], the Activity entry is on record as “Non-toxic”. This molecule yielded a TD50 in series [9] of 274 mg/kg.
